10 compounds from ChEMBL document CHEMBL1135825, “Antitumor AHMA linked to DNA minor groove binding agents: synthesis and biological evaluation” (J Med Chem, 2002) can be followed below.

The structures appear in SMILES notation. Where only a bound is given, the exact number is not on record here.

Test [1] can be described thus: Cytotoxicity against human nasopharyngeal carcinoma BM-1. It counts as functional. Put shortly: (§1)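 XTT-tetrazolium growth assay, cells exposed 72 h to six to seven concentrations per compound. Phenazine methosulfate-XTT added for 6 h at 37 °C, then absorbance read at 450 and 630 nm. IC50 derived from median-effect plot of dose-effect data.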
Test [2] is described as follows: Cytotoxicity against human Glioblastoma multiformi DBTRG. The test is classed as functional. Summed up:
as §1

The subject of test [3] is Nucleic Acid. In words: Percentage of protein-linked DNA breaks. It counts as functional. Also noted: concentration or dose not given beside the values. Put shortly: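 Log-phase cells labeled 24 h with [14C]-thymidine, trypsinized, resuspended at 5 × 10⁵ cells/mL and shaken 1 h at 37 °C in suspension. Drug at 10 μM added for 0.5 h. Protein-linked DNA breaks quantified by potassium-SDS coprecipitation and reported as percentage.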

A further test relates to HONE1 cell line. Description: Cytotoxicity against human nasopharyngeal carcinoma HONE-1. The test is classed as functional, cell-based. Summed up:
as §1

In a further test the test system is HT-29. In words: Cytotoxicity against human colon HT-29 cell line. It counts as functional, cell-based. Put shortly: as §1
The subject of the next test is HepG2. In words: Cytotoxicity against human hepatoma Hepa-G2. The test is classed as functional, cell-based. Put shortly: as §1
A further test concerns TSGH. Description: In vitro cytotoxicity against human TSGH. It counts as functional, cell-based. Put shortly:
as §1

The subject of test [4] is CCRF-CEM. In words: (§2) Cytotoxicity against human T-cell acute lymphocytic leukemia CCRF-CEM. The test is classed as functional, cell-based. Summed up: as §1
For another test, the system named is MX1. In words: Cytotoxicity against human Breast carcinoma MX-1. The test is classed as functional, cell-based. Summed up:
as §1

The subject of test [5] is Nucleic Acid. Description: Percentage of protein-linked DNA breaks; Not determined. The test is classed as functional.
In test [6] the test system is CCRF-CEM. Described as §2. The test is classed as cell-based. Put shortly: as §1

The term IC50 denotes the concentration that gives 50% inhibition. With `CN(C)CCNC(=O)c1cc(NC(=O)c2cc(NC(=O)CCC(=O)Nc3cc(CO)cc(Nc4c5ccccc5nc5ccccc45)c3)cn2C)cn1C`, the concentration for half-maximal inhibition (IC50) in test [1] worked out at 8600 nM; in test [2], 20000 nM; in the test with HONE1 cell line, 2400 nM; in the test on HT-29, 4400 nM; in the test on HepG2 it was 7000 nM; in the test on TSGH, 4800 nM. The compound also returned an Activity in the test on Nucleic Acid [3] of 3.3%.

Turning to `CCOC(=O)Nc1cc(COC(=O)CCC(=O)Nc2cc(C(=O)NCCN(C)C)n(C)c2)cc(Nc2c3ccccc3nc3ccccc23)c1`, the IC50 in test [1] is 80 nM; with CCRF-CEM [4], 6850 nM; in test [2], 800 nM; with HONE1 cell line, 60 nM; in the test on HT-29, 230 nM; in the test on HepG2 it was 90 nM. Further, the values for the IC50 in the test with MX1 and in the test with TSGH were 39 nM and 80 nM, respectively. The compound further yielded an Activity in the test on Nucleic Acid [3] of 16.5%.

For `CN(C)CCNC(=O)c1cc(NC(=O)c2cc(NC(=O)CCCC(=O)Nc3cc(CO)cc(Nc4c5ccccc5nc5ccccc45)c3)cn2C)cn1C`, the IC50 was 77800 nM in test [1]; over 100000 nM in [2]; 63900 nM in the test on HONE1 cell line; over 100000 nM with HT-29; 68000 nM in the test with HepG2; 36400 nM in the test with TSGH. In the test on Nucleic Acid [3], this compound came in with an Activity of 0%.

With `CN(C)CCNC(=O)c1cc(NC(=O)CCC(=O)Nc2cc(CO)cc(Nc3c4ccccc4nc4ccccc34)c2)cn1C`, the IC50 was 7000 nM in test [1]; 8100 nM in test [2]; 850 nM in the test with HONE1 cell line; 1700 nM in the test with HT-29; 4200 nM in the test on HepG2; 4600 nM in the test on TSGH. Besides, the Activity with Nucleic Acid [3] is 3.3%.

On to `Nc1cc(CO)cc(Nc2c3ccccc3nc3ccccc23)c1`, for which the IC50 came out at 860 nM in test [1]; 360 nM in the test with CCRF-CEM [4]; 3500 nM in test [2]; 310 nM in the test with HONE1 cell line; 880 nM in the test on HT-29; 1400 nM in the test on HepG2. Also, the IC50 in the test with TSGH was 450 nM. The Activity with Nucleic Acid [5] worked out at 10.5%.

Turning to `CCOC(=O)Nc1cc(CO)cc(Nc2c3ccccc3nc3ccccc23)c1`, the IC50 in test [1] was 380 nM; with CCRF-CEM [4], 57 nM; in test [2], 5000 nM; in the test with HONE1 cell line, 70 nM; in the test with HT-29, 480 nM; with HepG2, 460 nM. For the same compound, in the test on TSGH, the IC50 was determined as 340 nM. Besides, the Activity in the test on Nucleic Acid [3] was 15%.

For the compound `CCOC(=O)Nc1cc(COC(=O)CCCC(=O)Nc2cc(C(=O)Nc3cc(C(=O)NCCN(C)C)n(C)c3)n(C)c2)cc(Nc2c3ccccc3nc3ccccc23)c1`, the IC50 in test [1] came out at 490 nM; in the test with CCRF-CEM [4] it was 2040 nM; in test [2] it was 7500 nM; in the test on HONE1 cell line, 130 nM; with HT-29 it was 640 nM; in the test with HepG2, 630 nM. Besides, the IC50 in the test with MX1 came to 156 nM; in the test with TSGH it was 1200 nM. This compound also returned an Activity in the test on Nucleic Acid [3] of 4.2%.

For the compound `CN(C)CCNC(=O)c1cc(NC(=O)CCCC(=O)Nc2cc(CO)cc(Nc3c4ccccc4nc4ccccc34)c2)cn1C`, the IC50 in [1] is 73300 nM; in test [2], 73600 nM; in the test on HONE1 cell line, 39000 nM; with HT-29, over 100000 nM; in the test on HepG2, 100000 nM; in the test on TSGH it was 46800 nM. Moreover, the Activity in the test on Nucleic Acid [3] came out at 0%.

For `CN1CCN(c2ccc3nc(-c4ccc5nc(-c6ccc(OCCCC(=O)Nc7cc(CO)cc(Nc8c9ccccc9nc9ccccc89)c7)cc6)[nH]c5c4)[nH]c3c2)CC1`, the IC50 (in [1]; in the test with CCRF-CEM [6]; in [2]; in the test on HONE1 cell line; with HT-29; in the test with HepG2) was over 100000 nM throughout. Also, the concentration for half-maximal inhibition (IC50) in the test with MX1 and in the test with TSGH was over 100000 nM each time.

Regarding `CCOC(=O)Nc1cc(COC(=O)CCCC(=O)Nc2cc(C(=O)NCCN(C)C)n(C)c2)cc(Nc2c3ccccc3nc3ccccc23)c1`, the IC50 in test [1] was found to be 80 nM; in the test with CCRF-CEM [4], 17600 nM; in [2], 400 nM; in the test with HONE1 cell line it was 800 nM; with HT-29 it was 750 nM; in the test on HepG2 it was 80 nM. Further, the IC50 came out at 85 nM in the test on MX1 and 1200 nM with TSGH. Moreover, the Activity with Nucleic Acid [3] is 4.6%.
